Activity calls are given as the source filed them. The calls are words filed in the database; no cut-off is given here.
How the values were obtained:
[1] = biological target: Mu-type opioid receptor (Rattus norvegicus) (UniProt P33535); experiment: Inhibition of MOPr desensitization in wistar rat LC neuron cells assessed as reduction in the Met-Enk induced desensitization at 30 uM incubated for 15 mins before in the presence of PD98059; type: functional, cell-based
Target sequence in this assay (P33535 whole entry, the tested form may be a part): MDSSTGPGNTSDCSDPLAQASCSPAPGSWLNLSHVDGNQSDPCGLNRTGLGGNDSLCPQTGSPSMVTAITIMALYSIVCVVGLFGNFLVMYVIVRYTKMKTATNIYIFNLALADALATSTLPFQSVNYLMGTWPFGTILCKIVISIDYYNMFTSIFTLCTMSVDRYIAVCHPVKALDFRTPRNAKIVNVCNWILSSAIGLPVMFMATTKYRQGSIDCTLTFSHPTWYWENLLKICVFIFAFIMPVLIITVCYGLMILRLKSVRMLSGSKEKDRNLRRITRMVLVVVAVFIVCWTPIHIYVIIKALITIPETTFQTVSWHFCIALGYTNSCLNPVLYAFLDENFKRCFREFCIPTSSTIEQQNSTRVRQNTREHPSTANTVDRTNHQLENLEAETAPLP

[2] = biological target: Ribosomal protein S6 kinase beta-1 (Homo sapiens) (UniProt P23443); experiment: Inhibition of human S6K1 assessed as remaining activity at 1 uM in presence of 32ATP relative to control
How it was run: (§1)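 Express panel of 52 purified human kinases run in vitro. Kinase activity was measured directly by a radioactive filter-binding assay with ³²ATP, at ATP levels at or below each kinase's calculated Km for ATP. The compound was tested at 1 μM. Each assay was run in duplicate, and activity is given as the mean percentage (with S.D.) of activity without inhibitor.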

[3] = biological target: Serine/threonine-protein kinase N2 (Homo sapiens) (UniProt Q16513); experiment: Inhibition of human PRK2 assessed as remaining activity at 1 uM in presence of 32ATP relative to control; how it was run: as §1
Sequence of Serine/threonine-protein kinase N2 (Homo sapiens) (Q16513 whole entry, looked up): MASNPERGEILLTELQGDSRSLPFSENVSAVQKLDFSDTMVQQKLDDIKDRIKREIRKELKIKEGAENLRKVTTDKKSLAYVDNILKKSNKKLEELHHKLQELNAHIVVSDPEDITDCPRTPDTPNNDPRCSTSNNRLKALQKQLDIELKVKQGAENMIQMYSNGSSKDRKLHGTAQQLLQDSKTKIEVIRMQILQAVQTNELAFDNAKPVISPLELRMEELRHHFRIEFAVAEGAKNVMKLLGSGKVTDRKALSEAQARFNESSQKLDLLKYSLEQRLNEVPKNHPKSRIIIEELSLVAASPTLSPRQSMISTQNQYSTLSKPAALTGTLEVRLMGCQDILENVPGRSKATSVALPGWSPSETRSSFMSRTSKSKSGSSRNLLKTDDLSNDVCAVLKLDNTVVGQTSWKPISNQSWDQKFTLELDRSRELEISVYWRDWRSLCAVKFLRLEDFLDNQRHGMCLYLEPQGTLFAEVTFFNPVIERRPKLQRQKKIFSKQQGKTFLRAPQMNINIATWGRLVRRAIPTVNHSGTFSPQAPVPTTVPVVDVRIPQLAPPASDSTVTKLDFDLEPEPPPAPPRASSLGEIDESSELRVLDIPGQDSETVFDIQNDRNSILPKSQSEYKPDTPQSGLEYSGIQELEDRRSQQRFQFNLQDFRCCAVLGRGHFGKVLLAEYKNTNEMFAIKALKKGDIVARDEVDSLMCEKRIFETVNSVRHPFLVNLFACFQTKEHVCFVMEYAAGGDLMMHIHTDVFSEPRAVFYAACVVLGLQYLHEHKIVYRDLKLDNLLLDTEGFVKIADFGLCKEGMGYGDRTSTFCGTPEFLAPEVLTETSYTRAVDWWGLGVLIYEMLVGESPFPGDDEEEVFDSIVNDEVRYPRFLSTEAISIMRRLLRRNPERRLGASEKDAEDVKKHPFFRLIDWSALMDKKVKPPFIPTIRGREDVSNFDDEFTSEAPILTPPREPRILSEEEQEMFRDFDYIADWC

[4] = biological target: Serine/threonine-protein kinase 3 (Homo sapiens) (UniProt Q13188); experiment: Inhibition of human MST2 assessed as remaining activity at 1 uM in presence of 32ATP relative to control; how it was run: as §1
[5] = biological target: Serine/threonine-protein kinase N2 (Homo sapiens) (UniProt Q16513); experiment: Inhibition of human PRK2 at 1 uM in presence of 32ATP relative to control; how it was run: as §1
[6] = biological target: Casein kinase 2 (Homo sapiens) (UniProt P67870+P68400+P19784+Q8NEV1); experiment: Inhibition of human CK2 assessed as remaining activity at 1 uM in presence of 32ATP relative to control; type: protein assay
How it was run: (§2)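 Express screen of 52 purified human kinases run as a radioactive filter-binding assay with 32ATP, at 1 μM inhibitor. ATP was at or below each kinase's calculated Km. Activity is given as percent of the activity without inhibitor. Run in duplicate; mean with S.D.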

[7] = biological target: Mu-type opioid receptor (Rattus norvegicus) (UniProt P33535); experiment: Inhibition of HA-tagged rat MOPr in HEK293 cells assessed as reduction in DAMGO induced MOPr internalization level at 30 uM preincubated for 30 mins by ELISA method; type: functional, cell-based
How it was run: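 Surface HA-MOPr in HEK 293 cells was prelabeled with anti-HA for 1 h at 4°C, then inhibitor (3 or 30 μM) was given for 30 min at 37°C, then DAMGO 10 μM at 37°C. Surface receptor was measured by ELISA and normalized to cells not exposed to DAMGO; n = 3–4.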
Target sequence in this assay (P33535 whole entry, the tested form may be a part): as the sequence (P33535 whole entry, the tested form may be a part) above

[8] = biological target: Serine/threonine-protein kinase Nek6 (Homo sapiens) (UniProt Q9HC98); experiment: Inhibition of human NEK6 assessed as remaining activity at 1 uM in presence of 32ATP relative to control; how it was run: as §1
[9] = biological target: Calcium/calmodulin-dependent protein kinase type 1 (Homo sapiens) (UniProt Q14012); experiment: Inhibition of human CAMK1 assessed as remaining activity at 1 uM in presence of 32ATP relative to control; how it was run: as §2
Sequence of Calcium/calmodulin-dependent protein kinase type 1 (Homo sapiens) (Q14012 whole entry, looked up): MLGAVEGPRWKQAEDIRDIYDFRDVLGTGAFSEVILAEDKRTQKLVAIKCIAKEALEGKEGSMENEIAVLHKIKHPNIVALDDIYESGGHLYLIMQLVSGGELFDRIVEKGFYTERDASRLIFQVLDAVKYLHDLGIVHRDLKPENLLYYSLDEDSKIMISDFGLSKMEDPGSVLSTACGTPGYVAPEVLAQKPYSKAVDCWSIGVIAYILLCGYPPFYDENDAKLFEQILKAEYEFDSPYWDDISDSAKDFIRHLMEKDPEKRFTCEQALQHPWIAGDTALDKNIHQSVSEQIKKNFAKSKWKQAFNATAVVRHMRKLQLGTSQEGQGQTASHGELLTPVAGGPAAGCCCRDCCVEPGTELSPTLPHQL

[10] = biological target: SRSF protein kinase 1 (Homo sapiens) (UniProt Q96SB4); experiment: Inhibition of human SRPK1 assessed as remaining activity at 1 uM in presence of 32ATP relative to control; how it was run: as §1
Sequence of SRSF protein kinase 1 (Homo sapiens) (Q96SB4 whole entry): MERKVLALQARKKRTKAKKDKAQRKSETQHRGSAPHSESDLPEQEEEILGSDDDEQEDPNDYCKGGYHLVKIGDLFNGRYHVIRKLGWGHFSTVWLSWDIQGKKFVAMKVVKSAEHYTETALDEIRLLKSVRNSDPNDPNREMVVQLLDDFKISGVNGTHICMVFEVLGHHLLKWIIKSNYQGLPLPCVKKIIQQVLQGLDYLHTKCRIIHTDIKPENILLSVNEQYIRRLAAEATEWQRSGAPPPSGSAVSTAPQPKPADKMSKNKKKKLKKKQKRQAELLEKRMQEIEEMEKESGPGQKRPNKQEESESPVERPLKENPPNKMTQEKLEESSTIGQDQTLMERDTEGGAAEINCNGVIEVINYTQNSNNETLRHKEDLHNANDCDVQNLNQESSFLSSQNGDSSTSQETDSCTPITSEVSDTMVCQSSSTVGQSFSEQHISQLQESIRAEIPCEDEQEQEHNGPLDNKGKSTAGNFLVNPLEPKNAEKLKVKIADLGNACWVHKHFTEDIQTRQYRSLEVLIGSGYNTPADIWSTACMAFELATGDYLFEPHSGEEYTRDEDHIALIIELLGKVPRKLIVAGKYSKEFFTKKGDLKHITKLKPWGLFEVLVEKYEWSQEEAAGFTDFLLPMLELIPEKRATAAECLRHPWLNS

[11] = biological target: Mu-type opioid receptor (Mus musculus) (UniProt P42866); experiment: Inhibition of MOPr desensitization in C57BL/6J mouse LC neuron cells assessed as reduction in the Met-Enk induced desensitization at 3 uM incubated for 15 mins before
[12] = biological target: Mu-type opioid receptor (Rattus norvegicus) (UniProt P33535); experiment: Inhibition of HA-tagged rat MOPr stably expressing in HEK293 cells assessed as increase in DAMGO-induced ERK1/2 phosphorylation level at 3 to 30 uM preincubated for 30 mins by westernblot analysis; type: functional, cell-based; conditions: dose 3-30 µM
How it was run: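 HEK 293 cells stably expressing HA-tagged rat MOPr were grown to 90% confluence and serum-starved 24 h. Inhibitor was added for 30 min, then DAMGO 10 μM for 5 min. pERK1/2 was measured by Western blot with ECL detection. Densitometry was done in duplicate, normalized to total ERK1/2 and expressed as % of maximal DAMGO response; n = 4.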
Target sequence in this assay (P33535 whole entry, the tested form may be a part): as the sequence (P33535 whole entry, the tested form may be a part) above

[13] = organism: Homo sapiens; experiment: Inhibition of human AMPK assessed as remaining activity at 1 uM in presence of 32ATP relative to control; how it was run: as §2
[14] = biological target: 3-phosphoinositide-dependent protein kinase 1 (Homo sapiens) (UniProt O15530); experiment: Inhibition of human PDK1 assessed as remaining activity at 1 uM in presence of 32ATP relative to control
[15] = biological target: Mu-type opioid receptor (Rattus norvegicus) (UniProt P33535); experiment: Inhibition of HA-tagged rat MOPr in HEK293 cells assessed as prevention in DAMGO induced MOPr phosphorylation at Thr379 level at 30 uM preincubated for 30 mins by western blot analysis; type: functional, cell-based
Target sequence in this assay (P33535 whole entry, the tested form may be a part): as above

[16] = biological target: Insulin-like growth factor 1 receptor (Homo sapiens) (UniProt P08069); experiment: Inhibition of human IGF1R assessed as remaining activity at 1 uM in presence of 32ATP relative to control; how it was run: as §1
[17] = biological target: Ribosomal protein S6 kinase alpha-5 (Homo sapiens) (UniProt O75582); experiment: Inhibition of human MSK1 at 1 uM in presence of 32ATP relative to control; how it was run: as §1
Sequence of Ribosomal protein S6 kinase alpha-5 (Homo sapiens) (O75582 whole entry, looked up): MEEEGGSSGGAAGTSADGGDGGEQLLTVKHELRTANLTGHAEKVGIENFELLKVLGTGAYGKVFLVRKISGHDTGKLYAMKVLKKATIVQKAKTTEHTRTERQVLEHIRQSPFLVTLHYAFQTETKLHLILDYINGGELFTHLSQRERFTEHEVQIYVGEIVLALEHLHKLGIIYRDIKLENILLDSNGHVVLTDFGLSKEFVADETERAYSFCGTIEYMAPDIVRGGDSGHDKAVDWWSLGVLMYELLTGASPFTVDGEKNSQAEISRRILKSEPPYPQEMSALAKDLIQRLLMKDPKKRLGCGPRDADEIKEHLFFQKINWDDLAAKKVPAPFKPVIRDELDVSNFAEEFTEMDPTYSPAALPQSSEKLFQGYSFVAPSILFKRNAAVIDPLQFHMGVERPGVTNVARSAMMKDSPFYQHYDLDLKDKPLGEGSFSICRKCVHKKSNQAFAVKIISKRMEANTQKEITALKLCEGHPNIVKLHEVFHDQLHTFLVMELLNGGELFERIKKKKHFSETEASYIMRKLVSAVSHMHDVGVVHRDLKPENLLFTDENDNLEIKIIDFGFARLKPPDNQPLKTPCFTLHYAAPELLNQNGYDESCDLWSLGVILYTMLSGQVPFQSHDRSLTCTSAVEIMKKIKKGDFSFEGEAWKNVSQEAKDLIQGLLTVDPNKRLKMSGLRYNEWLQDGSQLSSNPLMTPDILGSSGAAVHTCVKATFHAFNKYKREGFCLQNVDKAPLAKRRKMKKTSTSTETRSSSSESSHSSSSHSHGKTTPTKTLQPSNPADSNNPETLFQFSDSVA

[18] = biological target: Mitogen-activated protein kinase; ERK1/ERK2 (Homo sapiens) (UniProt P27361+P28482); experiment: Inhibition of ERK1/2 (unknown origin) at 1 uM in presence of 32ATP relative to control; type: protein assay; how it was run: as §2
Sequence of Mitogen-activated protein kinase; ERK1/ERK2 (Homo sapiens) (P27361 whole entry, looked up): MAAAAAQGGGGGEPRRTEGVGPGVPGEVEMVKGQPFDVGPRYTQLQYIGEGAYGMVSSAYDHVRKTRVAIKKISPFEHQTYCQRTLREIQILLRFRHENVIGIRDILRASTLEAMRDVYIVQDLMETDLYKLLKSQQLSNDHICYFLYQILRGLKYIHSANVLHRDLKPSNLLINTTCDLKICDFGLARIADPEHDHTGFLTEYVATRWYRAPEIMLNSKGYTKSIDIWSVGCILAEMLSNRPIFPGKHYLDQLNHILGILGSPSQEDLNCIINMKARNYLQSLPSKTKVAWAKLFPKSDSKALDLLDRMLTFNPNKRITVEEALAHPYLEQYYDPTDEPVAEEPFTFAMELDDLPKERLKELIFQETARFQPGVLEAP
Sequence of Mitogen-activated protein kinase; ERK1/ERK2 (Homo sapiens) (P28482 whole entry, looked up): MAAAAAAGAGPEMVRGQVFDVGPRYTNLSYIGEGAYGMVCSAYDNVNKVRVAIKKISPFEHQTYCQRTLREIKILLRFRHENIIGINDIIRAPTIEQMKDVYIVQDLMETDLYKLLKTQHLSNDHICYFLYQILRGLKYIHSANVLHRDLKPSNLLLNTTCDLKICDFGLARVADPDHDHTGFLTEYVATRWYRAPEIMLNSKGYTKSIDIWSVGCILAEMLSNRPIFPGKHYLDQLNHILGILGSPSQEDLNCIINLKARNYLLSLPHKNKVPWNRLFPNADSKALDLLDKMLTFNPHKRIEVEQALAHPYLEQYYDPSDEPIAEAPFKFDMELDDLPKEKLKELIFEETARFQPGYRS

[19] = biological target: Mu-type opioid receptor (Rattus norvegicus) (UniProt P33535); experiment: Inhibition of MOPr desensitization in wistar rat LC neuron cells assessed as reduction in the Met-Enk induced desensitization at 30 uM incubated for 15 mins before in the presence of amlexanox; type: functional, cell-based
Target sequence in this assay (P33535 whole entry, the tested form may be a part): as the sequence (P33535 whole entry, the tested form may be a part) above

[20] = biological target: Mu-type opioid receptor (Rattus norvegicus) (UniProt P33535); experiment: Inhibition of MOPr desensitization in wistar rat LC neuron cells assessed as reduction in the Met-Enk induced desensitization at 30 uM incubated for 15 mins before relative to control; type: functional, cell-based
How it was run: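 Whole-cell patch clamp of GIRK currents in locus coeruleus slices from male Wistar rats (5–8 weeks). Inhibitor was given at least 15 min before and during the agonist, all drugs by superfusion. Percent desensitization was taken over 10 min of opioid agonist application. Met-Enk n = 5, endomorphin-2 n = 6; ANOVA.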
Target sequence in this assay (P33535 whole entry, the tested form may be a part): as above

[21] = biological target: Serine/threonine-protein kinase Sgk1 (Homo sapiens) (UniProt O00141); experiment: Inhibition of human SGK1 assessed as remaining activity at 1 uM in presence of 32ATP relative to control; how it was run: as §1
Sequence of Serine/threonine-protein kinase Sgk1 (Homo sapiens) (O00141 whole entry): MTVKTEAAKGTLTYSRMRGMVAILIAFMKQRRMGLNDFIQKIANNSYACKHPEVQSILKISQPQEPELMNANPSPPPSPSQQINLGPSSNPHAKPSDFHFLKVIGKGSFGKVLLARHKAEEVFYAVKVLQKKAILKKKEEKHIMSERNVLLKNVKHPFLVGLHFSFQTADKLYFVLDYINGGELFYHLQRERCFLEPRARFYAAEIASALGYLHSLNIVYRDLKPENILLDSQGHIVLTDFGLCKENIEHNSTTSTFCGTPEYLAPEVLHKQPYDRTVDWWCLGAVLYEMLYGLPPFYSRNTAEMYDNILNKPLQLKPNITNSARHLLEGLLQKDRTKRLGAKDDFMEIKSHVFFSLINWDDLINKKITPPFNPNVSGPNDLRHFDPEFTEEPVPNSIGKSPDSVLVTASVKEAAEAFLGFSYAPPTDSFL

[22] = biological target: Mu-type opioid receptor (Rattus norvegicus) (UniProt P33535); experiment: Inhibition of MOPr desensitization (unknown origin) assessed as DAMGO induced loss of functional receptor at 30 uM incubated for 15 mins relative to control
Target sequence in this assay (P33535 whole entry, looked up, the tested form may be a part): as the sequence (P33535 whole entry, the tested form may be a part) above

[23] = biological target: Mu-type opioid receptor (Rattus norvegicus) (UniProt P33535); experiment: Inhibition of HA-tagged rat MOPr in HEK293 cells assessed as DAMGO induced MOPr phosphorylation at Ser375 level at 30 uM preincubated for 30 mins by western blot analysis; type: functional, cell-based
How it was run: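 Serum-starved HEK 293 cells stably expressing HA-rat MOPr were pretreated with inhibitor for 30 min, then DAMGO 10 μM for 5 min. Receptor was enriched on WGA-agarose overnight at 4°C and blotted for pSer375. Densitometry was done in duplicate and normalized to total HA-MOPr; n = 3.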

[24] = biological target: Beta-2 adrenergic receptor (Bos taurus) (UniProt Q28044); experiment: Inhibition of bovine beta2-adrenoceptor desensitization in HEK293 cell; type: cell-based; conditions: dose 3-30 µM

Cn1c(CNc2cccc(C(=O)NCc3ccccc3C(F)(F)F)c2)nnc1-c1ccncc1
inhibition [1]: inactive
Activity [2]: 47%
Activity [3]: 7%
Activity [4]: 89%
inhibition [5]: 93%
Activity [6]: 106%
inhibition [7]: Active
Activity [8]: 95%
Activity [9]: 101%
Activity [10]: 91%
inhibition [11]: Active
inhibition [12]: inactive
Activity [13]: 82%
Activity [14]: 93%
inhibition [15]: Active
Activity [16]: 103%
inhibition [17]: > 50%
inhibition [18]: < 20%
inhibition [19]: inactive
desensitization [20]: 15%
Activity [21]: 31%
inhibition [22]: 59%
inhibition [23]: Active
inhibition [24]: Dose-Dependent Effect

— ChEMBL document CHEMBL5705902, “Role of G Protein-Coupled Receptor Kinases 2 and 3 in μ-Opioid Receptor Desensitization and Internalization” (Mol Pharmacol, 2015)
